Source: article PMC11408085 (Biochemistry, 2024)
Where two headings read alike, the source gives them in different places.

What was measured:
[1] = target: T1, E91K/K116E variant of IYD (Haliscomenobacter hydrossis, UniProt F4KU78, E91K/K116E); experiment: Catalytic dehalogenation by E91K/K116E variant of IYD; format: biochemical
[2] = target: T2, IYD from Haliscomenobacter hydrossis (Haliscomenobacter hydrossis, UniProt F4KU78); conditions: for fold change in t1/2: relative to IYD without ligand (10 min); for protection of IYD against trypsin: fluorinated ligands, saturating concentration; for fold increase in t1/2: O2N ligands, relative to IYD without ligand
T2 sequence (F4KU78 1-222): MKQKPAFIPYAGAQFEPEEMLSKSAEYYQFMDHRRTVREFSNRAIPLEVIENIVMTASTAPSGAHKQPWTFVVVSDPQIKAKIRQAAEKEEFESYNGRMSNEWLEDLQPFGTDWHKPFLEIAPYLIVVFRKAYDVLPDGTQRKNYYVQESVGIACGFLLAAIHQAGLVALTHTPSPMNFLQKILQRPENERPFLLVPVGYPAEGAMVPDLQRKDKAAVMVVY

[3] = target: T2, IYD from Haliscomenobacter hydrossis; experiment: biochemical; format: binding
[4] = target: T1, E91K/K116E variant of IYD; experiment: Limited proteolysis of E91K/K116E variant of IYD by trypsin; conditions: relative to absence of ligands
[5] = target: T3, trypsin from bovine pancreas (Bos taurus, UniProt P00760); experiment: Potential inhibition of trypsin by ligands of IYD; format: biochemical; conditions: DL-BAPNA as substrate; for inhibition of trypsin: ligand at concentration saturating IYD
T3 sequence (P00760 24-246): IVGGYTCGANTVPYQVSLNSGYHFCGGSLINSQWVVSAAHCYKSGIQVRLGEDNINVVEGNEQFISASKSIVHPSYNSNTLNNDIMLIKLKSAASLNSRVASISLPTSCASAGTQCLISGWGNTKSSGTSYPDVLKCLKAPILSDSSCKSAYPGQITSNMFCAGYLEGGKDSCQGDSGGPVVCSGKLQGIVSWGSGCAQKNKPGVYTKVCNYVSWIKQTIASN
Outline: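 4-Nitroaniline formation read at 405 nm (ε = 9920 M⁻¹cm⁻¹) every 15 s for 5 min. Rate taken by linear regression over the first 2 min. Repeated independently twice.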

[6] = target: T1, E91K/K116E variant of IYD; experiment: Affinity of ligands to E91K/K116E variant of IYD; format: binding
[7] = target: T2, IYD from Haliscomenobacter hydrossis; experiment: Redox titration of IYD in the presence of substrate analogues; conditions: for formation of FMNsq during reductive titration: saturating ligand, anaerobic, pH 7.4, 25 °C; for two-electron potential of IYD: in presence of ligand, −200 mV in absence of ligands
[8] = target: T2, IYD from Haliscomenobacter hydrossis; experiment: Catalytic deiodination; format: biochemical; conditions: for kcat (s^−1) × 10^−2 / Km: deiodination, 100 mM potassium phosphate pH 7.4, 25 °C
[9] = target: T2, IYD from Haliscomenobacter hydrossis; conditions: deiodination; ref Kozyryev et al.[26]; cited from earlier work
[10] = target: T2, IYD from Haliscomenobacter hydrossis; conditions: IYD with FMNox; ref Kozyryev et al.[26]; cited from earlier work
[11] = target: T2, IYD from Haliscomenobacter hydrossis; format: biochemical; conditions: equimolar concentrations of substrate, anaerobic
Catalytic deiodination [12] = substrate: N[C@H](Cc1ccc(O)c(I)c1)C(=O)O; experiment: Catalytic deiodination; format: biochemical, Haliscomenobacter hydrossis; conditions: other: deiodination, 100 mM potassium phosphate pH 7.4, 25 °C
Catalytic deiodination [13] = substrate: O=C(O)[C@@H](O)Cc1ccc(O)c(I)c1; experiment: Catalytic deiodination; format: biochemical, Haliscomenobacter hydrossis; conditions: other: deiodination, 100 mM potassium phosphate pH 7.4, 25 °C
[14] = IYD with FMNox, 110 mM potassium phosphate pH 7.4, 25 °C

Molecule: N[C@H](Cc1ccc(O)c(I)c1)C(=O)O [D-I-Tyr, D-3-iodotyrosine]
- catalytic dehalogenation [1]: No catalytic dehalogenation could be detected
- fold change in t1/2 [2]: 0.62
- Kd [3]: 270 ± 15 µM
- protection of variant from trypsin [4]: over a twofold protection
- inhibition of trypsin [5]: mild inhibitor of trypsin
- Kd [6]: 200 ± 30 µM

Molecule: N[C@@H](Cc1ccc(O)c(F)c1)C(=O)O [F-Tyr, L-3-fluorotyrosine, reference compound]
- Kd [3]: 97 ± 3 µM
- decrease in affinity relative to I-Tyr ([3]; IYD with FMNox): more than 10 fold
- formation of FMNsq during reductive titration [7]: consistent with the neutral form of FMNsq

Molecule: NCCc1ccc(O)c(F)c1 [F-tyramine]
- protection of IYD against trypsin [2]: protected IYD against trypsin
- Kd [3, 14]: 730 ± 140 µM
- inhibition of trypsin [5]: inhibited trypsin
- two-electron potential of IYD [7]: −225 mV
- formation of FMNsq during reductive titration [7]: not detected

Molecule: NC(=O)[C@@H](N)Cc1ccc(O)c(F)c1 [F-tyrosinamide]
- protection of IYD against trypsin [2]: protected IYD against trypsin
- Kd [3, 14]: 77 ± 3 µM
- two-electron potential of IYD [7]: −236 mV
- formation of FMNsq during reductive titration [7]: not detected

Molecule: O=C(O)[C@@H](O)Cc1ccc(O)c(I)c1 [I-HPLA, (S)-3-(4-hydroxy-3-iodophenyl)lactic acid]
- Kd [3]: > 3000 µM

Molecule: O=C(O)CCc1ccc(O)c(I)c1 [I-HPPA, 3-(4-hydroxy-3-iodophenyl)propanoic acid]
- kcat (s^−1) × 10^−2 [8]: <9.3 × 10^−3^e s^−1 × 10^−2
- kcat as percentage of that for I-Tyr ([8]; set by detection limit of deiodinated product HPPA): ≤ 0.015%
- Kd [3]: > 4000 µM
- decrease in affinity relative to I-Tyr ([3]; IYD with FMNox): at least 700 fold

Molecule: N[C@@H](Cc1ccc(O)c(I)c1)C(=O)O [I-Tyr, L-3-iodotyrosine, reference compound]
- catalytic dehalogenation [1]: No catalytic dehalogenation could be detected
- fold change in t1/2 [2]: 2.2
- Km [9]: 49 ± 10 µM
- kcat (s^−1) × 10^−2 [9]: 60 ± 0.5 s^−1 × 10^−2
- protection of variant from trypsin [4]: over a twofold protection
- Kd [10]: 5.7 ± 0.4 µM
- inhibition of trypsin [5]: not due to general inhibition of trypsin
- Kd [6]: 85 ± 14 µM

Molecule: NCCc1ccc(O)c(I)c1 [I-tyramine]
- fold change in t1/2 [2]: 2.7
- decrease in kcat for dehalogenation relative to I-Tyr [8]: more than 30 fold
- decrease in kcat/Km of dehalogenation relative to I-Tyr [8]: more than 900 fold
- Km [8]: 1470 ± 450 µM
- kcat (s^−1) × 10^−2 [8]: 1.8 ± 0.3 s^−1 × 10^−2
- Kd [3, 14]: 99 ± 10 µM

Molecule: NC(=O)C(N)Cc1ccc(O)c(I)c1 (stereo not shown) [I-tyrosinamide]
- fold change in t1/2 [2]: 2.7
- decrease in kcat for dehalogenation relative to I-Tyr [8]: more than 30 fold
- decrease in kcat/Km of dehalogenation relative to I-Tyr [8]: more than 900 fold
- Km [8]: 2410 ± 410 µM
- kcat (s^−1) × 10^−2 [8]: 1.7 ± 0.2 s^−1 × 10^−2
- Kd [3, 14]: 7 ± 0.2 µM

Molecule: O=C(O)[C@@H](O)Cc1ccc(O)c([N+](=O)[O-])c1 [O2N-HPLA, (S)-3-(4-hydroxy-3-nitrophenyl)lactic acid]
- fold increase in t1/2 [2]: 2.1
- Kd [3]: 180 ± 4 µM
- ability to oxidize reduced IYD (FMNhq) [11]: capable of oxidizing FMNhq to regenerate the initial FMNox spectrum
- inhibition of trypsin catalysis ([5]; ligand at twice its Kd value): no more than 25%

Molecule: NCCc1ccc(O)c([N+](=O)[O-])c1 [O2N-tyramine]
- fold increase in t1/2 [2]: 2.7
- weakening of binding relative to O2N-Tyr ([3]; IYD with FMNox): 70 fold
- Kd [3, 14]: 280 ± 10 µM
- ability to oxidize reduced IYD (FMNhq) [11]: capable of oxidizing FMNhq to regenerate the initial FMNox spectrum

Molecule: NC(=O)[C@@H](N)Cc1ccc(O)c([N+](=O)[O-])c1 [O2N-tyrosinamide]
- fold increase in t1/2 [2]: 3.0
- Kd [3, 14]: 2.4 ± 0.1 µM
- ability to oxidize reduced IYD (FMNhq) [11]: capable of oxidizing FMNhq to regenerate the initial FMNox spectrum
- inhibition of trypsin [5]: not the consequence of a general inhibition of trypsin

B1: IYD from Haliscomenobacter hydrossis (Haliscomenobacter hydrossis DSM 1100) (protein)
chain: T2 sequence (F4KU78 1-222)
- Km (Catalytic deiodination [12]): 7900 ± 4000 µM
- kcat (Catalytic deiodination [12]): 0.027 ± 0.01 s⁻¹
- kcat/Km (Catalytic deiodination [12]): 3.4 ± 1 M⁻¹ s⁻¹
- Km (Catalytic deiodination [13]): 270 ± 30 µM
- kcat (Catalytic deiodination [13]): 0.013 ± 0.001 s⁻¹
- kcat/Km (Catalytic deiodination [13]): 47 ± 5 M⁻¹ s⁻¹
